Measured values from different studies.
Each line is one published result; the experiments were not run side by side.
Sample: plasma

`COc1cc(-c2cc(C(C)=O)n3ccccc23)c(OC)cc1Cn1ccnc1` has a bioavailability of 50.3% (male Sprague-Dawley rat; oral, 5 mg/kg).
`COc1nc(-c2cccc(-c3ccccc3)c2C)ccc1CNCCNC(=O)CCCCCCCCCCC(=O)N1CCN(CCNC(=O)c2cc3c(=O)n4cccc(C)c4nc3n(CCc3cccs3)c2=N)CC1` has a bioavailability of 74.8% (male Sprague-Dawley rat; intraperitoneal, 4 mg/kg).
`COc1ccc(N(Cc2csc(-c3ccccc3)n2)C(=O)CCCCCC(=O)NO)cc1` gave a bioavailability of 10.3% (female Sprague-Dawley rat; oral).
The bioavailability of `Cc1cc(S(=O)(=O)N[C@H]2CC[C@H](CN3CCN(c4cccc(NC5CCC(=O)NC5=O)c4)CC3)CC2)ccc1Nc1ncc(C(F)(F)F)c(N2CCC[C@](C)(O)C2)n1` (stereo partly shown) is reported as 13% (rat; oral, 10 mg/kg).
`O=C1CCC(N2Cc3cc(C4CCN(Cc5ccccc5)CC4)ccc3C2=O)C(=O)N1` (stereo not shown) has a bioavailability of 36.2% (male Sprague-Dawley rat; oral, 3 mg/kg).
For `C[C@H]1Oc2cc(cnc2N)-c2c(nn(C)c2C#N)CN(C)C(=O)c2ccc(F)cc21`, the bioavailability was 8.6% (Sprague-Dawley rat; oral).
`Cc1cc(S(=O)(=O)NC2CC(N3CCN(CC4CCN(c5ccc6c(c5F)n(C)c(=O)n6C5CCC(=O)NC5=O)CC4)CC3)C2)ccc1Nc1ncc(C(F)(F)F)c(N2CCCC(C)(O)C2)n1` (stereo not shown) gave a bioavailability of 1% (rat; oral, 10 mg/kg).
The bioavailability of `CCCCC(=O)Nc1ccc(-c2ccc3ncn(CCC)c(=O)c3c2)cn1` is reported as 21.1% (male rat; oral, 10 mg/kg).
The bioavailability of `Cc1cc(S(=O)(=O)N[C@H]2CC[C@H](CN3CCN(c4ccc(C5CCC(=O)NC5=O)c(Cl)c4)CC3)CC2)ccc1Nc1ncc(C(F)(F)F)c(N2CCC[C@](C)(O)C2)n1` (stereo partly shown) is reported as 25% (rat; oral, 10 mg/kg).
`CC(C)C[C@H](NC(=O)NCc1cn(-c2ccccc2C(=O)OCn2cc(F)c(=O)[nH]c2=O)nn1)C(=O)NO` gave a bioavailability of ~0.64% (male Sprague-Dawley rat; oral, 50 mg/kg).
